Source: PubChem BioAssay
Neddyl block – cullin neddylation inhibition | P61081+Q13564 | TR-FRET cullin neddylation, biochemical | calls only at 25 µM | 0.58% of 360,000 active | AID 651699; in the data active = inhibition above about 36%
UBC13 polyUb – human UBC13 polyubiquitination inhibition. AID 485273. 0.47% of 330,000 active. inhibition, % at 20 µM. P61088. UBC13 polyubiquitin chain formation, TR-FRET; in the data active = inhibition above about 45%, passing the limit was not always enough; inconclusive = no clear call, values can overlap the other calls
Target sequence (P61088 whole entry, looked up): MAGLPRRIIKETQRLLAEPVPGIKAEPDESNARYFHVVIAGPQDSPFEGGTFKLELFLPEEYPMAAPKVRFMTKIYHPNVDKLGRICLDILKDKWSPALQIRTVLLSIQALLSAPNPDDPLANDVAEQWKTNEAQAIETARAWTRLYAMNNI
FID counter – displaces DNA intercalator in HCV helicase counter-screen | DNA fluorescent intercalator displacement, fluorescence | inhibition, % at 7.9 µM | 0.17% of 290,000 active; in the data active = inhibition above about 37%;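 also: higher means more ethidium bromide displaced from hairpin DNA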
RAD52 inh – inhibitors of human RAD52 DNA annealing; recombinant RAD52 DNA annealing, FRET fluorescence; inhibition, % at 18.7 µM; 0.46% of 360,000 active; AID 651710;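 active = every replicate showing at least 50% inhibition; inconclusive = mean inhibition at least 50% but not in every replicate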
Target sequence (P43351 whole entry, looked up): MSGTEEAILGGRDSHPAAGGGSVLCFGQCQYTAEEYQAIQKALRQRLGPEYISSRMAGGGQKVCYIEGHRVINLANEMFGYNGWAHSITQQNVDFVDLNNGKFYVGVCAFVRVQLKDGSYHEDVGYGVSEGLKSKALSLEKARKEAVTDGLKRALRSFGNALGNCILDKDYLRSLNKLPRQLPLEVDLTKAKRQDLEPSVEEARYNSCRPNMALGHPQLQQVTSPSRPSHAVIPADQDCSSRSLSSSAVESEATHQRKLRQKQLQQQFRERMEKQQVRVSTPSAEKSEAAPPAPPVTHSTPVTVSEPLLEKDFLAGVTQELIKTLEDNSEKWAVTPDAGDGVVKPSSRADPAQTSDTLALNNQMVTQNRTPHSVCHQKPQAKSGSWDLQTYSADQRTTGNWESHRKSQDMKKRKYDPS
RAD54 inh – blocks human RAD54 Holliday junction branch migration; Q92698; FAM/BHQ fluorescence; inhibition, % at 10.4 µM; 0.14% of 360,000 active; AID 602329;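 active = mean normalized replicate activity at least 40 and at least half of replicates scoring 40 or more; inconclusive = only one of the two criteria met; inactive = mean below 40 and under half of replicates reaching 40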;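 also: inhibitors cause a drop in the FAM fluorescence signal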
Apaf-1 inh – inhibitors of human Apaf-1 apoptosome. O14727. reconstituted apoptosome caspase-3 activity, DEVD-Rh110 fluorescence. inhibition, % at 20 µM. 0.71% of 330,000 active. AID 489030; active = inhibition of at least 40% at 20 µM
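Material: reconstituted apoptosome with Apaf-1, cytochrome c, caspase-9, procaspase-3, dATP. Technique: Rh110 fluorescence intensity. Buffer or medium: pH 7.5 Hepes buffer with CHAPS, BSA, DTT. Times: 30 min plus 50 min, RT.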
Neddyl conf – confirmation of human cullin neddylation inhibitors; shares compounds with Neddyl block; TR-FRET cullin neddylation biochemical assay; calls only at 25 µM; 13% of 1,800 active; AID 652217; in the data active = inhibition above about 40%;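 also: neddylation substrate is the cullin 1 ring ligase complex with SKP2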
Each line names hits and unclear results; the compound was inactive in the other large screens (follow-up assays come after a bar, where shown). Hits are enriched below; roughly 1.6% of the tested compounds scored in any of these assays.

CCC(=O)N1[C@@H]2c3ccc(/C=C/c4ccccc4)c(=O)n3C[C@@H]2[C@@H](CO)[C@@H]1C(=O)OC	none (no result: Neddyl block, UBC13 polyUb, FID counter, Apaf-1 inh)
COc1ccc(CN(C)C[C@@H]2OCCCC[C@H](C)Oc3ccc(N(C)C)cc3C(=O)N([C@H](C)CO)C[C@@H]2C)cc1	none (no result: Neddyl block, UBC13 polyUb, FID counter, Apaf-1 inh)
COc1ccc2c(C(=O)CN3CCSCC3)c[nH]c2c1	Neddyl block active (no result: RAD54 inh) | Neddyl conf inactive
O=C1Nc2ccccc2N(C(=O)c2ccc(-c3ccccc3)cc2)C1c1nc2ccccc2[nH]1 (stereo not drawn)	none (no result: UBC13 polyUb, FID counter, RAD54 inh, Apaf-1 inh)
COC(=O)c1[nH]c2cc(C)ccc2c1NC(=O)CN1CCOCC1	none (no result: RAD54 inh)
N#Cc1nc(-c2ccccc2F)oc1NCCc1ccccc1	none (not shown: Neddyl block, RAD52 inh)
Cc1noc(C)c1S(=O)(=O)N(C)C[C@@H]1OCCCC[C@H](C)Oc2ccc(NS(=O)(=O)c3cccs3)cc2C(=O)N([C@@H](C)CO)C[C@H]1C	RAD52 inh 64 (no result: Neddyl block, UBC13 polyUb, FID counter, Apaf-1 inh)
O=C(Nc1ccc(-c2ccccc2)cc1)[C@@H]1[C@@H](CO)[C@@H]2Cn3c(cccc3=O)[C@@H]2N1CC1CCCC1	none (no result: Neddyl block, UBC13 polyUb, FID counter, RAD54 inh, Apaf-1 inh)
Cc1cc(N2CCN(C)CC2)nc2ccc(NC(=O)CCC(=O)NCCc3ccc(Cl)cc3)cc12	Neddyl block active | Neddyl conf inactive
COc1ccc(CN(C)C[C@H]2OCCCC[C@@H](C)Oc3ccc(NC(=O)c4ccncc4)cc3C(=O)N([C@H](C)CO)C[C@H]2C)cc1	none (no result: Neddyl block, UBC13 polyUb, FID counter, Apaf-1 inh)
CC1CCN(S(=O)(=O)c2ccc3c(c2)C(=NO)c2cc(S(=O)(=O)N4CCC(C)CC4)ccc2-3)CC1	Neddyl block active (no result: RAD52 inh) | Neddyl conf inactive
CO[C@H]1CN(C)C(=O)c2ccc(NC(=O)Nc3cccc(F)c3)cc2OC[C@H](C)N(C)C[C@@H]1C	none (no result: Neddyl block, UBC13 polyUb, FID counter, RAD54 inh, Apaf-1 inh)
CCC(C)[C@H]1CNC(=S)N1CCc1cccc2ccccc12 (stereo partly drawn)	none (no result: FID counter)
Cc1ccc(S(=O)(=O)Nc2ccc3c4c(cccc24)CC3)c(C)c1	none (no result: RAD52 inh)
COc1cc(OC)cc(-c2oc3cccnc3c2C#CCCO)c1	Neddyl block active | Neddyl conf active
O=C(CCN1CCCCC1)NCC[C@@H]1CC[C@H](NC(=O)C2CCCC2)[C@H](CO)O1	none (no result: Neddyl block, UBC13 polyUb, FID counter, Apaf-1 inh)
CC1=CCC2C(=O)N(c3ccc4ccccc4n3)C(=O)C2C1 (stereo not drawn)	none (no result: RAD52 inh)
OC[C@@H]1CN(Cc2ccco2)C[C@H](n2cnc3c(Nc4ccccc4)ncnc32)O1	Neddyl block active (not shown: UBC13 polyUb, FID counter, Apaf-1 inh)
CCOC(=O)N1CCN(C(=O)CSc2cc(C)nc3c(-c4ccccc4OC)c(C)nn23)CC1	none (no result: RAD52 inh)
Cc1ccc(S(=O)(=O)N(C)C[C@@H]2Oc3ccc(NC(=O)NC4CCCCC4)cc3CC(=O)N([C@H](C)CO)C[C@@H]2C)cc1	RAD54 inh inconclusive (no result: Neddyl block, UBC13 polyUb, FID counter, Apaf-1 inh)
COc1ccccc1NC(=O)N1[C@@H]2CNC[C@H]1C2c1ccc(-c2ccccc2OC)cc1 (stereo partly drawn)	none (no result: Neddyl block, UBC13 polyUb, FID counter, RAD54 inh, Apaf-1 inh)
CCC(C)NC(=O)c1c(N)n(/N=C/c2ccccn2)c2nc3ccccc3nc12 (stereo not drawn)	Neddyl block active | Neddyl conf inactive
COc1ccc(NC(=O)N(C)C[C@@H]2Oc3ccc(NC(=O)CCCN(C)C)cc3C(=O)N([C@H](C)CO)C[C@H]2C)cc1	none (no result: Neddyl block, UBC13 polyUb, FID counter, Apaf-1 inh)
Cc1nn(C)cc1CN(C)C(=O)c1cc2nc(-c3ccco3)cc(C(F)(F)F)n2n1	Neddyl block active (no result: RAD52 inh, RAD54 inh) | Neddyl conf active
N#Cc1nc(-c2ccccc2F)oc1NCCc1ccccn1	Neddyl block active (no result: FID counter, RAD52 inh) | Neddyl conf inactive
CCN(CC)C(=O)c1ccc2nc(-c3ccccc3)c(-c3ccccc3)nc2c1	Neddyl block active (no result: RAD54 inh) | Neddyl conf inactive
NC(=O)COC(=O)c1ccccc1Nc1ccc(SC(F)F)cc1	Neddyl block active (no result: RAD52 inh) | Neddyl conf inactive
CN(C)C(=O)[C@@H]1[C@@H](CO)[C@@H]2Cn3c(ccc(-c4cccc(F)c4)c3=O)[C@H]1N2Cc1ccccc1	none (no result: Neddyl block, UBC13 polyUb, FID counter, Apaf-1 inh)
CCC1(CC)Cc2ccccc2-c2nc(NN)[nH]c(=O)c21	none
COc1ccc2cc3cc(C(=O)NCCc4ccc(OC)c(OC)c4)oc3nc2c1	Neddyl block active (no result: RAD52 inh) | Neddyl conf active
CC1=C(C#N)C(c2ccc(O)cc2)C2=C(CCCC2=O)N1 (stereo not drawn)	Neddyl block active | Neddyl conf inactive
COc1ccc(/C=C/c2ccccc2)cc1[C@H]1[C@H]2C=CC[C@@H](C)[C@@H]2C(=O)N1Cc1ccccc1	Neddyl block active (no result: FID counter, RAD52 inh) | Neddyl conf inactive
Cc1ccc(C(=O)c2c3ccc(N)cc3nn2CCC(N)=O)cc1	Apaf-1 inh 82
C[C@@H]1CN([C@H](C)CO)C(=O)c2cc(NC(=O)Nc3ccc4c(c3)OCO4)ccc2O[C@H]1CN(C)C	none (no result: Neddyl block, UBC13 polyUb, FID counter, Apaf-1 inh)
CCCN(C)C[C@H]1OCCCC[C@@H](C)Oc2ccc(NS(=O)(=O)c3c(C)noc3C)cc2C(=O)N([C@@H](C)CO)C[C@H]1C	none (no result: Neddyl block, UBC13 polyUb, FID counter, RAD54 inh, Apaf-1 inh)
CC(C)c1cc(NCCN2CCOCC2)n2c(nc3ccccc32)c1C#N	Neddyl block active (no result: UBC13 polyUb, FID counter, RAD54 inh, Apaf-1 inh) | Neddyl conf inactive
CC(=O)Nc1cc(-c2ccccc2N(C)C)cn2c(-c3cccc(C(F)(F)F)c3)cnc12	none (no result: UBC13 polyUb, FID counter, Apaf-1 inh)
Cc1c(OCc2ccc(C(=O)O)o2)ccc2c3c(c(=O)oc12)CCC3	Neddyl block active (no result: RAD52 inh) | Neddyl conf inactive
COc1cc(/C=C/C(=O)N(C)CC(=O)Nc2ccccc2SC)cc(OC)c1OC	Neddyl block active (no result: FID counter) | Neddyl conf inactive
Cc1ccc(C(=O)COC(=O)c2nc(Cl)ccc2Cl)cc1	none (no result: FID counter, RAD54 inh)
COCCn1c(C)cc(/C=C(\C#N)C(=O)OCC(=O)Nc2ccc(S(N)(=O)=O)cc2)c1C	Neddyl block active (no result: FID counter) | Neddyl conf active
O=C(O)CCNc1nc(-c2ccccc2)nc2ccccc12	none (no result: RAD52 inh)
Cc1ccc(-n2ncc(C(=O)Nc3cc(Cl)cc(Cl)c3)c2C2CCNCC2)cc1C	FID counter 43 (no result: UBC13 polyUb, Apaf-1 inh)
Cc1nc2c(C(=O)N3CCN(c4ccccn4)CC3)cnn2c(C)c1Cc1cccc(Cl)c1	Neddyl block active (no result: RAD52 inh) | Neddyl conf inactive
Cc1cc(N2C(=O)C(O)=C(C(=O)c3cc4ccccc4o3)C2c2cccc(Br)c2)no1 (stereo not drawn)	none
Cc1c(Cl)ccc2sc(NC(=O)c3ccco3)nc12	Neddyl block active | Neddyl conf inactive
C[C@H](CO)N1C[C@H](C)[C@H](CN(C)C(=O)Nc2cccc3ccccc23)OCCCC[C@H](C)Oc2ccc(NS(=O)(=O)c3cccs3)cc2C1=O	none (no result: Neddyl block, UBC13 polyUb, FID counter, Apaf-1 inh)
Nc1ccc2oc3ccccc3c2c1	Neddyl block active (no result: RAD54 inh) | Neddyl conf inactive
O=C(CCN1C(=O)S/C(=C/c2ccccc2)C1=O)Nc1ccc(O)c(C(=O)O)c1	Neddyl block active | Neddyl conf inactive
C[C@@H]1CN([C@H](C)CO)C(=O)c2c(c3ccccc3n2C)-c2ccccc2CO[C@@H]1CN(C)C(=O)c1cc(Cl)cc(Cl)c1	none (no result: Neddyl block, UBC13 polyUb, FID counter, RAD54 inh, Apaf-1 inh)
CCOC(=O)c1ccc(S(=O)(=O)N2CCC(C(=O)OCC)CC2)cc1	none
C[C@@H]1CCCCO[C@H](CN(C)C)[C@H](C)CN([C@@H](C)CO)C(=O)c2cc(NC(=O)Nc3ccc(C(F)(F)F)cc3)ccc2O1	none (no result: UBC13 polyUb, FID counter, Apaf-1 inh)
Cc1ccc(S(=O)(=O)N(C)C[C@@H]2OCc3cn(nn3)CCCC(=O)N([C@@H](C)CO)C[C@@H]2C)cc1	none (no result: Neddyl block, UBC13 polyUb, FID counter, Apaf-1 inh)
